This passage reports IC50 results from ChEMBL document CHEMBL1148427, “Diastereoselective synthesis and configuration-dependent activity of (3-substituted-cycloalkyl)glycine pyrrolidides and thiazolidides as dipeptidyl peptidase IV inhibitors” (Bioorg Med Chem Lett, 2004).

In assay [1] the target is Dipeptidyl peptidase 4 (Homo sapiens, UniProt P27487). Description: Inhibitory activity against human recombinant Dipeptidylpeptidase IV. The procedure, abridged:
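Human recombinant enzyme run in a fluorometric assay with Gly-Pro-AMC as substrate. Cleavage releases fluorescent 7-amino-4-methylcoumarin, which is read to give IC50 values.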

Assay [2] deals with Dipeptidyl peptidase 2 (Homo sapiens, UniProt Q9UHL4). Put plainly: Inhibitory activity against human quiescent cell proline dipeptidase.
A short description of assay [3]: Inhibitory activity against human aminopeptidase P.

Dipeptidyl peptidase 4, sequence (P27487 whole entry): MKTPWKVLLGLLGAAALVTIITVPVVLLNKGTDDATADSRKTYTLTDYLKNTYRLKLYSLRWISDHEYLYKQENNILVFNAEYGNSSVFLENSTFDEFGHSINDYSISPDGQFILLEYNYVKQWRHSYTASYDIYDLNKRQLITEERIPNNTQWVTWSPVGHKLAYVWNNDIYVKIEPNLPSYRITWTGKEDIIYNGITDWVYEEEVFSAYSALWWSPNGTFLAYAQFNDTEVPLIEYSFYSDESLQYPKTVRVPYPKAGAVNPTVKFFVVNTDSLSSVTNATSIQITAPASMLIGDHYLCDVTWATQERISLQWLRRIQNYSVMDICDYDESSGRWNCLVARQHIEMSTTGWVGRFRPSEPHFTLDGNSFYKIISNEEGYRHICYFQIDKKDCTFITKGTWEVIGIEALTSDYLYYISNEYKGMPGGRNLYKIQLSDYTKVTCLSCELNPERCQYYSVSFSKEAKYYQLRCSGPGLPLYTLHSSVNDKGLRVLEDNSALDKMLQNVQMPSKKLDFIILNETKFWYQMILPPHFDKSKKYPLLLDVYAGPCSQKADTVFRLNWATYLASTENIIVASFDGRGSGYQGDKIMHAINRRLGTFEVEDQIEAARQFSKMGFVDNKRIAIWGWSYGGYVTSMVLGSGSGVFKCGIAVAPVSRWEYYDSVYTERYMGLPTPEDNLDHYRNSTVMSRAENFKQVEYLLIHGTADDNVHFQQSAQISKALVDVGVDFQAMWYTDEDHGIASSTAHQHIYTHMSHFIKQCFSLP

One may read the IC50 as the concentration at which inhibition is half-maximal. Consider `N[C@H](C(=O)N1CCCC1)[C@@H]1CC[C@@H](OC(=O)Nc2ccc(I)cc2)C1`, for which the figures for the 50% inhibitory concentration (IC50) in assay [1], in assay [2] and in assay [3] were 110 nM, 820 nM and > 100000 nM, respectively.

Turning to `N[C@H](C(=O)N1CCCC1)[C@H]1CC[C@H](NS(=O)(=O)c2ccc(C(=O)O)cc2)C1`, the figures for the IC50 in assay [1], in assay [2] and in assay [3] were 72 nM, 12000 nM and > 100000 nM, respectively.

As to `N[C@H](C(=O)N1CCCC1)[C@H]1CC[C@H](NS(=O)(=O)c2ccc(S(=O)(=O)C(F)(F)F)cc2)C1`, the results for the 50% inhibitory concentration (IC50) in assay [1], in assay [2] and in assay [3] were 220 nM, 110 nM and > 100000 nM, respectively.

In the case of `N[C@H](C(=O)N1CCCC1)[C@H]1CC[C@H](OC(=O)Nc2ccc(I)cc2)C1`, the IC50 in assay [1] is 180 nM; in assay [2], 260 nM; in assay [3], > 100000 nM.

On to `COC1=N[C@H](C(C)C)C(OC)=NC1`, for which the IC50 in assay [3] is > 100000 nM.

For `O=C(N[C@H](C(=O)N1CCCC1)[C@@H]1CC[C@H](O)C1)OCc1ccccc1`, the IC50 in assay [3] is > 100000 nM.

Regarding `N[C@H](C(=O)N1CCCC1)[C@H]1CC[C@H](NS(=O)(=O)c2ccc(S(N)(=O)=O)cc2)C1`, the half-inhibitory concentration (IC50) in assay [1] was 83 nM; in assay [2] it was 22 nM; in assay [3] it was > 100000 nM.

As to `COc1ccc(NC(=O)O[C@H]2CCC[C@H]([C@H](N)C(=O)N3CCSC3)C2)cc1`, the half-inhibitory concentration (IC50) was 420 nM in assay [1], 440 nM in assay [2] and > 100000 nM in assay [3].

Turning to `N[C@H](C(=O)N1CCCC1)[C@H]1CC[C@@H](NC(=O)Nc2cccc3ccccc23)C1`, the concentration for half-maximal inhibition (IC50) in assay [1] is 110 nM; in assay [2], 270 nM; in assay [3] it was > 100000 nM.

As to `COC1=N[C@H]([C@@H]2CC[C@H](O)C2)C(OC)=N[C@H]1C(C)C`, the 50% inhibitory concentration (IC50) in assay [3] is > 100000 nM.

With `COC(=O)[C@H](NC(=O)OCc1ccccc1)[C@@H]1CC[C@H](O)C1`, the IC50 in assay [3] was > 100000 nM.

For the compound `N[C@H](C(=O)N1CCCC1)[C@@H]1CC[C@H](OC(=O)Nc2ccc(I)cc2)C1`, the half-maximal inhibitory concentration (IC50) was 670 nM in assay [1], 250 nM in assay [2] and > 100000 nM in assay [3].

Take `N[C@H](C(=O)N1CCCC1)[C@H]1CC[C@@H](OC(=O)Nc2ccc(I)cc2)C1`: the 50% inhibitory concentration (IC50) in assay [1] is 660 nM; in assay [2] it was 160 nM; in assay [3] it was > 100000 nM.

As for `COC(=O)[C@@H](NC(=O)OC(C)(C)C)[C@H]1CC[C@@H](O)C1`, the IC50 in assay [3] is > 100000 nM.

Take `COc1ccc(NC(=O)O[C@@H]2CC[C@H]([C@H](N)C(=O)N3CCSC3)C2)cc1`: the IC50 in assay [1] is 240 nM; in assay [2] it was 43 nM; in assay [3], > 100000 nM.

In the case of `N[C@H](C(=O)N1CCSC1)[C@H]1CC[C@@H](OC(=O)Nc2ccc(Cl)c(Cl)c2)C1`, the values for the concentration for half-maximal inhibition (IC50) in assay [1], in assay [2] and in assay [3] were 280 nM, 14 nM and > 100000 nM, respectively.

For `N[C@H](C(=O)N1CCCC1)[C@@H]1CC[C@@H](NC(=O)Nc2cccc3ccccc23)C1`, the concentration for half-maximal inhibition (IC50) is 94 nM in assay [1], 430 nM in assay [2] and > 100000 nM in assay [3].

For `N[C@H](C(=O)N1CCCC1)[C@@H]1CC[C@@H](NS(=O)(=O)c2ccc(S(N)(=O)=O)cc2)C1`, the half-inhibitory concentration (IC50) is 46 nM in assay [1], 2300 nM in assay [2] and > 100000 nM in assay [3].

As for `N[C@H](C(=O)N1CCCC1)[C@@H]1CC[C@H](NC(=O)Nc2cccc3ccccc23)C1`, the concentration for half-maximal inhibition (IC50) in assay [1] was 440 nM; in assay [2] it was 1300 nM; in assay [3] it was > 100000 nM.

`O=C(N[C@H](C(=O)N1CCCC1)[C@@H]1CC[C@@H](O)C1)OCc1ccccc1`: the half-inhibitory concentration (IC50) in assay [3] is > 100000 nM.

Regarding `COc1ccc(NC(=O)O[C@@H]2CCC[C@H]([C@H](N)C(=O)N3CCSC3)C2)cc1`, the IC50 in assay [1] is 83 nM; in assay [2], 220 nM; in assay [3] it was > 100000 nM.

Take `N[C@H](C(=O)N1CCCC1)[C@@H]1CC[C@H](NS(=O)(=O)c2ccc(S(N)(=O)=O)cc2)C1`: the figures for the IC50 in assay [1], in assay [2] and in assay [3] were 250 nM, 3100 nM and > 100000 nM, respectively.

Take `COC(=O)[C@H](NC(=O)OC(C)(C)C)[C@H]1CC[C@@H](O)C1`: in assay [3], the half-maximal inhibitory concentration (IC50) was > 100000 nM.

For `N[C@H](C(=O)N1CCCC1)[C@@H]1CC[C@@H](NS(=O)(=O)c2ccc(C(=O)O)cc2)C1`, the 50% inhibitory concentration (IC50) in assay [1] was 110 nM; in assay [2], 5000 nM; in assay [3], > 100000 nM.

Take `COC1=N[C@H](C(C)C)C(OC)=N[C@H]1[C@H]1CC[C@@H](O)C1`: the half-inhibitory concentration (IC50) in assay [3] was > 100000 nM.

On to `CN(C)S(=O)(=O)c1ccc(S(=O)(=O)N[C@H]2CC[C@H]([C@H](N)C(=O)N3CCCC3)C2)cc1`, for which the half-inhibitory concentration (IC50) in assay [1] was 110 nM; in assay [2] it was 53 nM; in assay [3], > 100000 nM.

For `COC1=N[C@H](C(C)C)C(OC)=N[C@H]1[C@H]1CC[C@H](O)C1`, in assay [3], the half-maximal inhibitory concentration (IC50) is > 100000 nM.

For `N[C@H](C(=O)N1CCCC1)[C@H]1CC[C@@H](NC(=O)c2cccc3ccccc23)C1`, the concentration for half-maximal inhibition (IC50) is 230 nM in assay [1], 990 nM in assay [2] and > 100000 nM in assay [3].

For `O=C(N[C@H](C(=O)N1CCCC1)[C@@H]1CC[C@@H](OC(=O)c2ccc([N+](=O)[O-])cc2)C1)OCc1ccccc1`, the 50% inhibitory concentration (IC50) in assay [3] was > 100000 nM.

Turning to `COC1=N[C@H](C(C)C)C(OC)=N[C@H]1[C@H]1CCC(=O)C1`, the IC50 in assay [3] was > 100000 nM.

Take `N[C@@H](C(=O)N1CCSC1)[C@H]1CC[C@@H](OC(=O)Nc2cccc3ccccc23)C1`: the half-maximal inhibitory concentration (IC50) was 1700 nM in assay [1], 110 nM in assay [2] and > 100000 nM in assay [3].

For the compound `N[C@H](C(=O)N1CCCC1)[C@H]1CC[C@@H](OC(=O)Nc2ccccc2-c2ccccc2)C1`, the IC50 was 3900 nM in assay [1], 870 nM in assay [2] and > 100000 nM in assay [3].

Consider `COc1ccc(NC(=O)O[C@H]2CC[C@H]([C@H](N)C(=O)N3CCCC3)C2)cc1`, for which the IC50 in assay [1] was 270 nM; in assay [2] it was 1400 nM; in assay [3], > 100000 nM.

Take `COc1ccc(NC(=O)O[C@@H]2CC[C@H]([C@H](N)C(=O)N3CCCC3)C2)cc1`: the IC50 in assay [1] is 1100 nM; in assay [2], 630 nM; in assay [3] it was > 100000 nM.

`COC(=O)[C@@H](NC(=O)OCc1ccccc1)[C@@H]1CC[C@H](O)C1`: in assay [3], the IC50 was > 100000 nM.

Take `COC1=N[C@@H](C(C)C)C(OC)=NC1`: the IC50 in assay [3] is > 100000 nM.

Regarding `COC1=N[C@H](C(C)C)C(OC)=N[C@H]1[C@H]1CCCC(O)C1` (stereo partly drawn), the half-inhibitory concentration (IC50) in assay [3] is > 100000 nM.
